Assay results as given in ChEMBL document CHEMBL4477197, “Antitumor Activity of Spicatoside A by Modulation of Autophagy and Apoptosis in Human Colorectal Cancer Cells” (J Nat Prod, 2016).
Active and inactive are the calls of the source. The calls are words filed in the database; no cut-off is given here.

Experiments:
[1] = tested on: HCT-116; assay: Antiproliferative activity against human HCT116 cells after 24 to 72 hrs by SRB assay; format: functional, cell-based
Outline: (§1)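 Cells from ATCC were grown at 37 °C in 5% CO2, in RPMI 1640 (A549, HCT116, SNU-638) or DMEM (MDA-MB-231, SK-HEP-1, MRC5) with 10% FBS. They were seeded at 6 × 10^3 cells/well for 24 h, then exposed for 72 h. Cells were TCA-fixed, stained with 0.4% SRB, and read at 515 nm against day-zero plates. IC50 came from nonlinear regression, as means ± SD.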

[2] = tested on: MDA-MB-231; assay: Antiproliferative activity against human MDA-MB-231 cells after 24 to 72 hrs by SRB assay; format: functional, cell-based; outline: as §1
[3] = tested on: HCT-116; assay: Growth inhibition of human HCT116 cells after 24 hrs by SRB assay; format: functional, cell-based
Outline: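 SRB assay. Cells were seeded at 6 × 10^3/well, grown 24 h, then fixed as day-zero controls or treated 24 or 48 h. They were fixed with 10% TCA and stained with 0.4% SRB in 1% acetic acid; dye was dissolved in 10 mM Tris pH 10.0 and read at 515 nm. Proliferation was normalized to day zero and control, and IC50 came from nonlinear regression. n = 3.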

[4] = tested on: HCT-116; assay: Induction of autophagy in human HCT116 cells assessed as formation of acidic vesicular organelles at 20 uM after 24 hrs by acridine orange staining based assay relative to control; format: functional, cell-based
Outline: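 Cells were seeded at 1 × 10^5/well, grown 24 h, then treated 24 h with 20 μM compound, 2.5 nM bafilomycin A1, or both. They were stained with acridine orange (2 μg/mL) for 15 min and washed in DPBS. AO-positive cells were quantified by high-content imaging and expressed as an index versus vehicle. Triplicates.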

[5] = Inhibition of PI3K/Akt/mTOR in human HCT116 cells assessed as downregulation of PI3K p101 at 10 to 30 uM after 24 hrs by Western blot analysis; format: cell-based
Outline: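 HCT116 cells were lysed after 24 h with the indicated concentrations. PI3K, PTEN, Akt and mTOR were immunoblotted (SDS-PAGE, PVDF, 5% BSA block, ECL).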

[6] = Inhibition of PI3K/Akt/mTOR in human HCT116 cells assessed as suppression of mTOR phosphorylation at Ser2448 at 10 to 30 uM after 24 hrs by Western blot analysis; format: cell-based
Outline: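 HCT116 cells (RPMI 1640, 10% FBS, 37 °C, 5% CO2) exposed to the compound for 24 h, then lysed in 2× SDS sample buffer with NaF and orthovanadate and boiled. BCA-normalised protein (10−30 μg) run on 6−15% SDS-PAGE and blotted to PVDF. Blocked in 5% BSA/PBS-Tween, probed for PI3K, PTEN, Akt and mTOR, and detected by ECL. Blots are representative of three determinations.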

[7] = molecular target: Mitogen-activated protein kinase; ERK1/ERK2 (Homo sapiens) (UniProt P27361+P28482); assay: Inhibition of ERK1/2 phosphorylation in human HCT116 cells after 24 hrs by Western blot analysis; format: cell-based
[8] = molecular target: c-Jun N-terminal kinase, JNK (Homo sapiens) (UniProt P45983+P53779+P45984); assay: Activation of JNK in human HCT116 cells after 24 hrs by Western blot analysis; format: cell-based
[9] = tested on: HCT-116; assay: Cell cycle arrest in human HCT116 cells assessed as accumulation at subG1 phase at 10 uM after 48 hrs by propidium iodide staining based flow cytometry; format: functional
[10] = tested on: HCT-116; assay: Induction of apoptosis in human HCT116 cells at 10 uM after 48 hrs by Annexin V-FITC/propidium iodide staining based flow cytometry; format: functional
Outline: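 HCT116 cells were treated 48 h, then resuspended in binding buffer at 1 × 10^6 cells/mL. They were stained with annexin V-FITC and PI for 20 min at room temperature in the dark, diluted and analyzed immediately by flow cytometry for annexin V-positive cells. n = 3.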

[11] = tested on: HCT-116; assay: Induction of apoptosis in human HCT116 cells assessed as activation of PARP cleavage at 10 to 30 uM after 48 hrs by Western blot analysis; format: functional, cell-based
Outline: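 HCT116 cells were treated with the indicated concentrations for 48 h. Lysates were prepared in SDS sample buffer and 10–30 μg protein was separated by SDS-PAGE, blotted to PVDF and blocked in 5% BSA. Cleaved caspase-8, -9, -3 and PARP were detected by ECL.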

[12] = tested on: HCT-116; assay: Induction of apoptosis in human HCT116 cells assessed as downregulation of Bcl-2 levels at 10 to 30 uM after 48 hrs by Western blot analysis; format: functional, cell-based
[13] = tested on: HCT-116; assay: Induction of apoptosis in human HCT116 cells assessed as caspase 8 cleavage at 30 uM upto 48 hrs by Western blot analysis; format: functional, cell-based
Outline: (§2)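 Time course: HCT116 cells were exposed to 30 μM compound for 6, 12, 24, 36 and 48 h. LC3-II, beclin 1, cleaved caspase-8 and cleaved PARP were measured by Western blot (SDS-PAGE, PVDF, ECL) with β-actin as internal standard.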

[14] = tested on: HCT-116; assay: Induction of apoptosis in human HCT116 cells assessed as PARP cleavage at 30 uM upto 48 hrs by Western blot analysis; format: functional, cell-based; outline: as §2
[15] = tested on: HCT-116; assay: Induction of autophagy in human HCT116 cells assessed as accumulation of LC3-2 at 30 uM after 24 hrs in presence of autophagy inhibitor 3-MA by Western blot analysis; format: functional, cell-based
Outline: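 HCT116 cells were pretreated 1 h with 2 mM 3-MA, then given 30 μM compound for a further 24 h. Whole-cell lysates were immunoblotted for LC3-II and cleaved PARP, with β-actin as loading standard and ECL detection. Blots are representative of three separate determinations.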

[16] = tested on: HCT-116; assay: Increase in LC3-2 levels in human HCT116 cells at 30 uM after 48 hrs in presence of z-IETD-FMK by Western blot analysis; format: functional, cell-based
Outline: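 HCT116 cells were cultured 48 h with 30 μM compound, with or without 20 μM z-IETD-FMK. Lysates were made in SDS loading buffer and 10–30 μg protein was resolved by 6–15% SDS-PAGE and transferred to PVDF. Blots were probed for cleaved caspase-8, beclin 1, cleaved beclin 1 and LC3-II, and detected by ECL.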

[17] = tested on: HCT-116; assay: Antitumor activity against human HCT116 cells xenografted in BALB/c-nu mouse assessed as inhibition of tumor weight at 2.5 mg/kg, ip administered three times per week for 28 days measured post dosing relative to control; format: functional; conditions: HCT-116, ip, 672 h
Outline: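 Nude mice bearing subcutaneous HCT116 flank tumors (2 × 10^6 cells) were randomized at ~200 mm3, five per group. Dosing was 2.5 or 5 mg/kg ip in saline/0.5% Tween 80, three times weekly for 28 days, with vehicle controls. Tumors were excised on day 28 and weighed; inhibition was expressed against the vehicle group.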

[18] = tested on: Mus musculus; assay: Induction of PARP cleavage in human HCT116 cells xenografted in BALB/c-nu mouse at 2.5 to 5 mg/kg, ip administered three times per week for 28 days measured post dosing by Western blot analysis; format: functional, organism-based
Outline: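 Excised xenograft tumors (2.5 or 5 mg/kg ip, three times weekly for 28 days) were frozen. Portions were thawed on ice and homogenized in Complete Lysis Buffer, then protein was quantified. Cleaved PARP was detected by Western blot with β-actin as internal standard; blots shown are representative of three determinations.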

Chain of Mitogen-activated protein kinase; ERK1/ERK2 (Homo sapiens) (P27361 whole entry, looked up): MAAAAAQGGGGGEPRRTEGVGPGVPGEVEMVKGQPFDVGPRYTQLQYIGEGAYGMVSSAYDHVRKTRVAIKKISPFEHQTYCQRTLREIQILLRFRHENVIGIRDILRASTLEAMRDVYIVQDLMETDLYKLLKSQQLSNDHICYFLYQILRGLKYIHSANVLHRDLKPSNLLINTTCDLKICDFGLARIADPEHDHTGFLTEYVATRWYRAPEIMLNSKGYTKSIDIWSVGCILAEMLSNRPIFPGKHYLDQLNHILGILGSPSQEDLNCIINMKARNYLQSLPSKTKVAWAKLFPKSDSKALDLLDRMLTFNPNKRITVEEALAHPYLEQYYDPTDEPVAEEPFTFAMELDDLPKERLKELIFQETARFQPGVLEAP
Chain of Mitogen-activated protein kinase; ERK1/ERK2 (Homo sapiens) (P28482 whole entry, looked up): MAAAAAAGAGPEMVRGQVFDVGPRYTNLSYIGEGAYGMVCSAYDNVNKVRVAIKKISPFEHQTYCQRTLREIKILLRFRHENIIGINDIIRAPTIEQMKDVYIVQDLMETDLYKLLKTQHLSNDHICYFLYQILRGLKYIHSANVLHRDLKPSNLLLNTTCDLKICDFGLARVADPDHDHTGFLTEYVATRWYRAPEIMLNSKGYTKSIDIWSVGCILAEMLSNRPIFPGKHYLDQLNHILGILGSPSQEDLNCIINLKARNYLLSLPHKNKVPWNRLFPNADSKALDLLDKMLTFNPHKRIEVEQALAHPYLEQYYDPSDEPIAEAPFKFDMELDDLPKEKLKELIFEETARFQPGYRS

Question: With `C[C@H]1CC[C@@]2(OC1)O[C@H]1C[C@H]3[C@@H]4CC=C5C[C@@H](O)C[C@@H](O[C@@H]6O[C@H](C)[C@H](O)[C@H](O[C@@H]7OC[C@@H](O)[C@H](O)[C@H]7O)[C@H]6O[C@@H]6O[C@H](CO)[C@@H](O)[C@H](O)[C@H]6O)[C@]5(C)[C@H]4CC[C@]3(C)[C@H]1[C@@H]2C` as the molecule, how does the IC50 [1] read?
Answer: The IC50 was 13.8 µM.

Question: What about the IC50 [2] of the same molecule?
Answer: Its IC50 is 29.6 µM.

Question: What about the “growth inhibition (GI)” value [3] of the same molecule?
Answer: Its value is “Dose-dependent effect”.

Question: What about the IC50 ([3]; HCT-116, 24 h) of the same molecule?
Answer: Its IC50 is 28.9 µM.

Question: What about the Activity [4] of the same molecule?
Answer: Its Activity is “Active”.

Question: What about the inhibition [5] of the same molecule?
Answer: The inhibition was “Active”.

Question: What about the inhibition [6] of the same molecule?
Answer: The inhibition was “Active”.

Question: And the inhibition [7]?
Answer: The inhibition was “Dose-dependent effect”.

Question: And the Activity [8]?
Answer: Its Activity is “inactive”.

Question: And the Activity [9]?
Answer: Its Activity is 5.52%.

Question: What about the Activity [10] of the same molecule?
Answer: Its Activity is 13.42%.

Question: What about the Activity [11] of the same molecule?
Answer: The Activity was “Active”.

Question: And the Activity [12]?
Answer: The Activity was “Active”.

Question: And the Activity [13]?
Answer: Its Activity is “Active”.

Question: And the Activity [14]?
Answer: Its Activity is “Active”.

Question: What about the Activity [15] of the same molecule?
Answer: Its Activity is “inactive”.

Question: And the Activity [16]?
Answer: The Activity was “Active”.

Question: And the inhibition in vivo at 2.5 mg/kg [17]?
Answer: The inhibition in vivo at 2.5 mg/kg was 43%.

Question: And the Activity [18]?
Answer: Its Activity is “Active”.
